Bioassay records from PubChem.
This is a sample that favours compounds with a hit; in the whole collection about 1.8% have one here.
M4 ag: agonists of human muscarinic M4 receptor (CHRM4); P08173; CHO-K1 hM4/Gqi5, Fluo-8 calcium fluorescence; vehicle 0%, full acetylcholine response 100%; activation, % at 3 µM; actives 0.14% (n = 360,000); AID 624127;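 active = activation above the run mean over all test wells plus 3 SD, cut at about 32% in these data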;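 also: peak over basal fluorescence ratio per well then scaled between controls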
M5 antag: antagonists of human muscarinic M5 receptor (CHRM5); P08912; CHO-hM5 cells, Fluo-8 calcium fluorescence, ACh EC80; inhibition, % at 3 µM; actives 0.59% (n = 360,000); AID 624040;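 active = inhibition above a per-plate cutoff, the mean of that plate's test compounds plus 3 SD, cut at about 27% in these data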
Target sequence (P08912 whole entry, looked up): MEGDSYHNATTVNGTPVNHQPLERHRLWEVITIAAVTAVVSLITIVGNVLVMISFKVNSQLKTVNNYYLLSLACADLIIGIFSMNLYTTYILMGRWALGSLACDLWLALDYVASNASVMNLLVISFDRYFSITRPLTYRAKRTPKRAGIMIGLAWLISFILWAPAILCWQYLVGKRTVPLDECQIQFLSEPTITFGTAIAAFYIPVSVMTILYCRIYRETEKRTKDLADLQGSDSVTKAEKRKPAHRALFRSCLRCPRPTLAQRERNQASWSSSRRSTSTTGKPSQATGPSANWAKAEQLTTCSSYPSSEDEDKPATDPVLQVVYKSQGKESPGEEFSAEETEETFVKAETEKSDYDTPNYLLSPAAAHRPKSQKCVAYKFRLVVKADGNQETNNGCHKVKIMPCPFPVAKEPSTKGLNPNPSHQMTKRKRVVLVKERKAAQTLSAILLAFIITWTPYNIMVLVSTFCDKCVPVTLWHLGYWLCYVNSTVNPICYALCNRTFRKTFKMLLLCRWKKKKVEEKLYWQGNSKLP
M4 PAM: CHRM4 positive allosteric modulation; activation, % at 3 µM; CHO-K1 hM4/Gqi5, Fluo-8 calcium fluorescence, ACh EC20; 0% = ACh EC20, 100% = maximal ACh; actives 0.4% (n = 360,000);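 active = activation above its plate's cutoff, the mean activation of sample wells plus 3 SD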
CHRM5 agonist: agonists of human muscarinic M5 receptor (CHRM5). actives 0.19% (n = 360,000). CHO-K1 hM5 cells, Fluo-8 calcium fluorescence; 0% DMSO wells, 100% maximal acetylcholine response. P08912. activation, % at 3 µM;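 active = activation above the run's mean over test compounds plus 3 SD, cut at about 23% in these data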;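 also: signal is peak over basal fluorescence ratio across the kinetic read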
M4 antag: CHRM4 antagonism in calcium assay | P08173 | CHO-hM4 cells, ACh EC80, Fluo-8 calcium fluorescence | inhibition, % at 3 µM | actives 0.73% (n = 360,000) | AID 624125;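 active = inhibition above its plate's cutoff, the mean inhibition of sample wells plus 3 SD, cut at about 27% in these data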
M5 PAM: positive allosteric modulators of human muscarinic M5 receptor. actives 0.3% (n = 360,000). CHO-K1 hM5, Fluo-8 calcium, ACh EC20 PAM; 0% = ACh EC20, 100% = ACh EC100. activation, % at 3 µM. AID 624038. P08912;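 active = activation above the run cutoff, the mean activation of all test compounds plus 3 SD, cut at about 18% in these data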
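Test system: CHO-K1 hM5 cells / Doses: single-point, 3 µM nominal / Times: Post-acetylcholine fluorescence recording 140 s / Technique: Fluo-8 calcium fluorescence / Measure: Max/basal fluorescence ratio as % of EC20–EC100 ACh window / Benchmarks: low control EC20 acetylcholine (0%), high control EC100 acetylcholine (100%) / Replicates: one well per compound, no replicates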
Each line names hits and unclear results; the compound was inactive in the other large screens.

COC(=O)c1ccc(S(=O)(=O)N2CCCN(Cc3ccccc3)CC2)n1C	none
Cc1cc(C)cc(N(CCC(=O)O)S(=O)(=O)c2ccc(Cl)cc2)c1	M4 antag 36.2
O=C(OCC(=O)N1CCCc2ccccc21)c1cc(Br)ccc1O	none
CCc1ccccc1-n1c(SCC(=O)NC)nnc1-c1ccco1	M5 PAM 18
Cc1ccc(NC(=O)CN2CCOCC2)cc1C	none
CCN(CC)S(=O)(=O)c1ccc(NC(=O)c2cc(-c3cccs3)nc3ccccc23)cc1	none
CCc1ncc(CN2CCC(C(=O)Nc3ccc(-n4nc(C)cc4C)cc3)CC2)cn1	none
COc1c(F)c(F)c(C(=O)Nc2ccccc2N2CCN(C(=O)C(C)C)CC2)c(F)c1F	M5 PAM 31
CN(C(=O)c1ccccc1C(=O)OCC(=O)Nc1ccc(S(N)(=O)=O)cc1)c1ccccc1	none
Cc1ccccc1OCc1nnc(SCc2nc3ccccc3c(=O)[nH]2)n1C	M4 antag 49.3
COc1ccccc1C(CNC(=O)c1cccc(NS(=O)(=O)c2ccc(C)c(F)c2)c1)N(C)C (configuration not stated)	M5 antag 66.2
COc1cccc2cc(-c3ccccc3)oc12	none
CCCCCCCCCCCCCCCCn1cc[n+](C)c1	M5 antag 48, M4 antag 30
COc1cccc(CN2CCNC(=O)C2CC(=O)N(C)CC2CCOCC2)c1OC (configuration not stated)	none
O=C1NCC(COCC2CC=CCC2)O1 (configuration not stated)	M4 PAM 27.9
c1ccc2c(c1)CCCc1cc(NCCN3CCOCC3)nnc1-2	M4 antag 34
Cc1c(NC(=S)NC(=O)CC(C)C)c(=O)n(-c2ccccc2)n1C	M4 antag 79
O=C1NC(=O)C(c2ccccc2)(c2ccc(Cl)cc2Cl)N1 (configuration not stated)	none
Cn1c(C(=O)OC(C(=O)NC2CCCCC2)c2cccnc2)cc2sccc21 (configuration not stated)	M5 antag 40.7
CN(C)CCCNC(=S)NCC(c1ccc(Cl)cc1Cl)c1c[nH]c2ccccc12 (configuration not stated)	M4 antag 28.8
O=C(NC1CC2CCC(C1)N2C(=O)NCc1ccccc1)C1CC1 (configuration not stated)	M4 antag 29.6
Cc1ccc(NC(=O)c2ccccc2NS(=O)(=O)c2ccc(Cl)s2)cc1S(=O)(=O)N1CCOCC1	M5 antag 31.8
COc1ccccc1N/C(N)=N/c1nc(C)cc(C)n1	none
O=C(O)c1ccc(N/N=C/C=C/c2ccc([N+](=O)[O-])o2)cc1	M4 ag 74, M5 antag 28, CHRM5 agonist 36
Cc1cc(C)c2c3c(sc2n1)C(=O)N(c1ccccc1)CC(=O)N3	M4 antag 32
CC(=O)Nc1ccc(N/C(N)=N/c2nc(C)cc(C)n2)cc1	none
Cc1cnc(NC(=O)c2cncc(Br)c2)s1	M4 PAM 20.3
O=C(CN1CCCCCC1)N1c2ccccc2C=Cc2ccccc21	M5 antag 80, M4 antag 95
COC(=O)c1cn(NC(=O)c2cc(OC)cc(OC)c2)c(=O)c2ccccc12	none
COC(=O)c1ccc2c(=O)n(Cc3ccc(C(=O)NC4CCCC4)cc3)c(=S)[nH]c2c1	M4 PAM 21
Nc1cccc2cc(-c3ccccc3)oc12	M4 PAM 25
O=c1[nH]nnc2c1cnn2-c1ccccc1	none
O=C(CN1CCCC1)NCc1ccccc1	none
Cc1ccc(NS(=O)(=O)c2cc(OCC(N)=O)c(C)cc2Cl)cc1C	CHRM5 agonist 34.1
O=C1NC[C@@H](CCCCN2C[C@H](Cc3ccccc3)N(CCc3ccc(O)cc3)C(=O)C2=O)N(Cc2ccccc2)C1=O	none
O=C(O)c1cccc2c1/C(=N/O)c1ccccc1-2	M5 PAM 20
O=[N+]([O-])c1ccc(Cl)c(S(=O)(=O)Nc2cccc(-c3ccc(N4CCCC4)nn3)c2)c1	none
